The species entered for experiment [1] is Bos taurus. Briefly: Inhibition of calf thymus DNA topoisomerase 1-mediated relaxation of supercoiled pBR322 plasmid DNA at 1 ug/ml by agarose gel electrophoresis. An outline of the steps: (§1)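 Reaction contained 1 unit calf thymus topo I and supercoiled pBR322 in 35 mM Tris-HCl pH 8.0, 72 mM KCl, 5 mM MgCl2, 5 mM DTT, 5 mM spermidine and 0.1% BSA, with or without compound, at 37 °C. Products were run on 1% agarose in TBE at 5 V/cm, stained with ethidium bromide and photographed under UV. Supercoiled and relaxed bands were quantified from gel images.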

The test system of a further experiment is MCF7. Briefly: Cytotoxicity against human MCF7 cells after 72 hrs by MTT assay. It is filed as functional, cell-based. The note with it: MCF7, 72 h. A digest of the protocol: (§2)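 Cells seeded at 5000/well and left to attach overnight, then given fresh medium containing compound over […] and incubated 72 h. Viability read by MTT: 4 h contact, crystals dissolved in DMSO over 60 min of shaking, absorbance at 545 nm. Untreated wells served as controls; DMSO at most 0.3%. Two plates with at least five parallel wells each; IC50 from fitted dose–response curves.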
In general terms: Tetrazolium assays rely on reduction of a dye to a coloured formazan, in cell work by metabolically active cells.

The subject of another experiment is HeLa. Briefly: Cytotoxicity against human HeLa cells after 72 hrs by MTT assay. It is filed as functional, cell-based. An outline of the steps:
as §2

For a further experiment, the system named is A-431. Nature of the experiment: Cytotoxicity against human A431 cells after 72 hrs by MTT assay. Type of experiment: functional, cell-based. The note with it: A-431, 72 h. A digest of the protocol: as §2
The species named for experiment [2] is Bos taurus. Briefly: Inhibition of calf thymus DNA topoisomerase 1-mediated relaxation of supercoiled pBR322 plasmid DNA by agarose gel electrophoresis. A digest of the protocol:
as §1

Calls of active or inactive are those of the source. No cut-off for these calls is given here.

Consider `Oc1ccccc1-c1nc2ccccc2[nH]1`, for which the inhibition – broadly, how much of the control response was suppressed – in the experiment listed under Bos taurus [1] is 95.4%; in the experiment listed under Bos taurus [2], “Dose-dependent effect”. Besides, the 50% inhibitory concentration (IC50) (as a rule, the midpoint of a concentration-inhibition curve) in the experiment with MCF7 is 16 µM; in the experiment with HeLa, 26.4 µM; with A-431 it was greater than 30 µM.

Turning to `Oc1ccccc1-c1nc2cc(Cl)ccc2[nH]1`, the inhibition is 99% in the experiment filed under Bos taurus [1] and “Dose-dependent effect” in the experiment filed under Bos taurus [2]. For the same compound, the IC50 in the experiment with MCF7 was 6.94 µM; with HeLa it was 6.04 µM; in the experiment on A-431, 6.16 µM.

In the case of `COc1cccc2c1C(=O)c1c(O)c3c(c(O)c1C2=O)C[C@@](O)(C(=O)CO)C[C@@H]3O[C@H]1C[C@H](N)[C@H](O)[C@H](C)O1` [DOXORUBICIN], the figures for the IC50 in the experiment with MCF7, with HeLa and in the experiment with A-431 were 0.31 µM, 0.16 µM and 0.19 µM, respectively.

Consider `Clc1ccc2[nH]c(-c3ccccc3OCCN3CCCCC3)nc2c1`, for which the inhibition entry in the experiment listed under Bos taurus [1] is “inactive”. The inhibition result in the experiment listed under Bos taurus [2] was “Dose-dependent effect”.

Regarding `Clc1ccc2[nH]c(-c3ccccc3OCCN3CCCC3)nc2c1`, the inhibition result in the experiment filed under Bos taurus [1] is “inactive”. Besides, the inhibition result in the experiment filed under Bos taurus [2] is “Dose-dependent effect”.

As to `c1ccc(-c2nc3ccccc3[nH]2)c(OCCN2CCOCC2)c1`, in the experiment listed under Bos taurus [1], the inhibition result is “inactive”. Further, the inhibition entry in the experiment listed under Bos taurus [2] was “Dose-dependent effect”.

`Clc1ccc2[nH]c(-c3ccccc3OCCN3CCOCC3)nc2c1`: in the experiment listed under Bos taurus [1], the inhibition result was “inactive”. In addition, in the experiment listed under Bos taurus [2], the inhibition result is “Dose-dependent effect”.

Consider `c1ccc(-c2nc3ccccc3[nH]2)c(OCCN2CCCC2)c1`, for which the inhibition in the experiment filed under Bos taurus [1] is 90.2%; in the experiment filed under Bos taurus [2], “Dose-dependent effect”. In addition, the IC50 in the experiment with MCF7 is greater than 30 µM; in the experiment on HeLa, 19.8 µM; in the experiment with A-431, greater than 30 µM.

Consider `c1ccc(-c2nc3ccccc3[nH]2)c(OCCN2CCCCC2)c1`, for which the inhibition result in the experiment filed under Bos taurus [1] is “inactive”. For the same compound, in the experiment listed under Bos taurus [2], the inhibition result is “Dose-dependent effect”.

As to `CCN(CC)CCOc1ccccc1-c1nc2cc(Cl)ccc2[nH]1`, the inhibition result in the experiment listed under Bos taurus [1] was “inactive”. Besides, the inhibition result in the experiment filed under Bos taurus [2] was “Dose-dependent effect”.

(Values after ChEMBL document CHEMBL1158342, “Synthesis and biological activity evaluation of 1H-benzimidazoles via mammalian DNA topoisomerase I and cytostaticity assays” (Eur J Med Chem, 2009).)
